This is an account of results in ChEMBL document CHEMBL1137711, “Design, synthesis, structure-activity relationship and antibacterial activity series of novel imidazo fused quinolone carboxamides” (2009).

Values after ≈ are worked out from the molar mass of the structure shown. Active and inactive are the calls of the source. The rule behind the calls is not given here.

Format in all cases: functional
Test [1] relates to Bacillus subtilis. As to the kind of experiment: Antibacterial activity against Bacillus subtilis after 24 hrs by broth dilution method. The method in brief:
(§1)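 MIC by broth dilution (NCCLS 1982) in nutrient broth, test compound serially diluted across tubes 1–9. Each tube receives 0.5 ml overnight culture. Incubation 37 °C for 24 h, then turbidity read. DMSO as negative control, ciprofloxacin as reference.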

Test [2] has as its system Lysinibacillus sphaericus. The test can be described thus: Antibacterial activity against Bacillus sphaericus after 24 hrs by broth dilution method. Summed up: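 Broth dilution per NCCLS 1982: test agent serially diluted across tubes 1–9 of sterile nutrient broth; 0.5 ml overnight culture added to each tube; incubated at 37 °C for 24 h, then turbidity read to give the minimum inhibitory concentration. DMSO served as negative control; ciprofloxacin run alongside.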

Test [3] relates to Staphylococcus aureus. The test can be described thus: Antibacterial activity against Staphylococcus aureus after 24 hrs by broth dilution method. The method in brief: as §1
Test [4] relates to Pseudomonas aeruginosa. The test can be described thus: Antibacterial activity against Pseudomonas aeruginosa after 24 hrs by broth dilution method. The method in brief:
as §1

The subject of test [5] is Klebsiella aerogenes. The test can be described thus: Antibacterial activity against Klebsiella aerogenes after 24 hrs by broth dilution method. The method in brief: as §1
Test [6] concerns Chromobacterium violaceum. The test can be described thus: Antibacterial activity against Chromobacterium violaceum after 24 hrs by broth dilution method. Summed up: as §1

As to `CNC(=O)c1cn2c(-c3ccc(O)cc3)nc3c(NC)c(F)cc(c1=O)c32`, the MIC turned out to be 12.5 µg/mL (≈ 34.1 µM) in test [1], 25 µg/mL (≈ 68.2 µM) in test [2], 25 µg/mL (≈ 68.2 µM) in test [3] and 25 µg/mL (≈ 68.2 µM) in test [6]. The MIC entry in test [4] and in test [5] was “inactive” each time.
Regarding `CNC(=O)c1cn2c(-c3ccc(OC)cc3)nc3c(NC)c(F)cc(c1=O)c32`, the MIC in test [1] is 12.5 µg/mL (≈ 32.9 µM); in test [2] it was 12.5 µg/mL (≈ 32.9 µM); in test [3], 25 µg/mL (≈ 65.7 µM); in test [4], 6.25 µg/mL (≈ 16.4 µM); in test [6], 25 µg/mL (≈ 65.7 µM). Also, the MIC result in test [5] was “inactive”.
Turning to `O=C(O)c1cn(C2CC2)c2cc(N3CCNCC3)c(F)cc2c1=O` [CIPROFLOXACIN], the MIC in test [1] was found to be 0.78 µg/mL (≈ 2.35 µM); in test [2], 0.78 µg/mL (≈ 2.35 µM); in test [3], 0.39 µg/mL (≈ 1.18 µM); in test [4], 0.78 µg/mL (≈ 2.35 µM); in test [5] it was 0.78 µg/mL (≈ 2.35 µM); in test [6], 0.39 µg/mL (≈ 1.18 µM).
For the compound `CCn1cc(C(=O)NC)c(=O)c2cc(F)c3c(nc(CC(C)C)n3C)c21`, the MIC result in test [1], in test [2] and in test [3] was “inactive” in each case. For the same compound, the MIC in test [4] came out at 25 µg/mL (≈ 69.8 µM); in test [5], 12.5 µg/mL (≈ 34.9 µM); in test [6], 25 µg/mL (≈ 69.8 µM).
As to `CCCCCCc1nc2c3c(cc(F)c2n1C)c(=O)c(C(=O)NC)cn3CC`, the MIC result in test [1], in test [2] and in test [3] was “inactive” each time. Moreover, the MIC is 50 µg/mL (≈ 129 µM) in test [4], 50 µg/mL (≈ 129 µM) in test [5] and 25 µg/mL (≈ 64.7 µM) in test [6].
With `CCCCc1nc2c3c(cc(F)c2n1C)c(=O)c(C(=O)NC)cn3CC`, the MIC result in test [1], in test [2] and in test [3] was “inactive” each time. Also, the MIC in test [4] came out at 12.5 µg/mL (≈ 34.9 µM); in test [5], 25 µg/mL (≈ 69.8 µM); in test [6], 25 µg/mL (≈ 69.8 µM).
Consider `CCCc1nc2c3c(cc(F)c2n1C)c(=O)c(C(=O)NC)cn3CC`, for which the minimal inhibitory concentration (MIC) came out at 12.5 µg/mL (≈ 36.3 µM) in test [1]; 50 µg/mL (≈ 145 µM) in test [2]; 25 µg/mL (≈ 72.6 µM) in test [3]; 25 µg/mL (≈ 72.6 µM) in test [4]; 12.5 µg/mL (≈ 36.3 µM) in test [5]; 25 µg/mL (≈ 72.6 µM) in test [6].
Regarding `CNC(=O)c1cn2c(-c3ccco3)nc3c(NC)c(F)cc(c1=O)c32`, the MIC in test [1] came to 6.25 µg/mL (≈ 18.4 µM); in test [2], 25 µg/mL (≈ 73.5 µM); in test [3], 6.25 µg/mL (≈ 18.4 µM); in test [4], 12.5 µg/mL (≈ 36.7 µM); in test [6] it was 6.25 µg/mL (≈ 18.4 µM). Besides, in test [5], the MIC result is “inactive”.
Take `CNC(=O)c1cn2c(-c3ccc(N(C)C)cc3)nc3c(NC)c(F)cc(c1=O)c32`: the minimal inhibitory concentration (MIC) in test [1] was determined as 25 µg/mL (≈ 63.5 µM); in test [2], 25 µg/mL (≈ 63.5 µM); in test [3] it was 12.5 µg/mL (≈ 31.8 µM); in test [4], 6.25 µg/mL (≈ 15.9 µM); in test [5], 25 µg/mL (≈ 63.5 µM); in test [6], 12.5 µg/mL (≈ 31.8 µM).
For the compound `CCn1cc(C(=O)NC)c(=O)c2cc(F)c3c(nc(C(C)C)n3C)c21`, the MIC in test [1] amounted to 12.5 µg/mL (≈ 36.3 µM); in test [2] it was 25 µg/mL (≈ 72.6 µM); in test [3] it was 50 µg/mL (≈ 145 µM); in test [4], 50 µg/mL (≈ 145 µM); in test [5], 50 µg/mL (≈ 145 µM); in test [6] it was 12.5 µg/mL (≈ 36.3 µM).
Consider `CCc1nc2c3c(cc(F)c2n1C)c(=O)c(C(=O)NC)cn3CC`, for which the MIC result in test [1], in test [2], in test [3], in test [4], in test [5] and in test [6] was “inactive” in each case.
For `CNC(=O)c1cn2c(-c3ccc(C)cc3)nc3c(NC)c(F)cc(c1=O)c32`, the MIC worked out at 25 µg/mL (≈ 68.6 µM) in test [1]; 12.5 µg/mL (≈ 34.3 µM) in test [2]; 12.5 µg/mL (≈ 34.3 µM) in test [3]; 6.25 µg/mL (≈ 17.2 µM) in test [4]; 6.25 µg/mL (≈ 17.2 µM) in test [6]. For the same compound, in test [5], the MIC result was “inactive”.
With `CNC(=O)c1cn2c(-c3ccc(F)cc3)nc3c(NC)c(F)cc(c1=O)c32`, the MIC is 25 µg/mL (≈ 67.9 µM) in test [1]; 25 µg/mL (≈ 67.9 µM) in test [2]; 25 µg/mL (≈ 67.9 µM) in test [3]; 25 µg/mL (≈ 67.9 µM) in test [4]; 6.25 µg/mL (≈ 17 µM) in test [6]. Further, in test [5], the MIC result is “inactive”.
For the compound `CCCCCc1nc2c3c(cc(F)c2n1C)c(=O)c(C(=O)NC)cn3CC`, the MIC in test [1] was 25 µg/mL (≈ 67.1 µM); in test [2] it was 50 µg/mL (≈ 134 µM); in test [3], 25 µg/mL (≈ 67.1 µM); in test [4] it was 25 µg/mL (≈ 67.1 µM); in test [5] it was 12.5 µg/mL (≈ 33.6 µM); in test [6], 25 µg/mL (≈ 67.1 µM).
Take `CNC(=O)c1cn2c(-c3ccccc3)nc3c(NC)c(F)cc(c1=O)c32`: the MIC came to 12.5 µg/mL (≈ 35.7 µM) in test [1]; 25 µg/mL (≈ 71.4 µM) in test [2]; 6.25 µg/mL (≈ 17.8 µM) in test [3]; 12.5 µg/mL (≈ 35.7 µM) in test [4]; 12.5 µg/mL (≈ 35.7 µM) in test [6]. The MIC entry in test [5] was “inactive”.
Consider `CNC(=O)c1cn2c(-c3ccc([N+](=O)[O-])cc3)nc3c(NC)c(F)cc(c1=O)c32`, for which the MIC in test [1] was determined as 12.5 µg/mL (≈ 31.6 µM); in test [2] it was 12.5 µg/mL (≈ 31.6 µM); in test [3] it was 12.5 µg/mL (≈ 31.6 µM); in test [6], 25 µg/mL (≈ 63.2 µM). In addition, the MIC result in test [4] and in test [5] was “inactive” each time.
For `CNC(=O)c1cn2c(-c3ccc(Cl)cc3)nc3c(NC)c(F)cc(c1=O)c32`, the MIC in test [1] is 25 µg/mL (≈ 65 µM); in test [2], 25 µg/mL (≈ 65 µM); in test [3], 25 µg/mL (≈ 65 µM); in test [4] it was 25 µg/mL (≈ 65 µM); in test [6], 6.25 µg/mL (≈ 16.2 µM). Also, the MIC entry in test [5] was “inactive”.
